This is a sample that favours compounds with a hit; in the whole collection about 3.6% have one here.
BB579 growth dn – yeast BB579 growth reduction in restrictive medium | inhibition, % at 10 µM | S. cerevisiae BB579 growth, OD615, 48 h | actives 0.51% (n = 140,000);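 active = inhibition above a set limit, 3 SD over the mean compound inhibition, cut at about 44% in these data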
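Material: Saccharomyces cerevisiae DeaD strain BB579, replicative lifespan model yeast; buffer or medium: CSMM-D restrictive synthetic medium containing dextrose (glucose); compound: 10 µM single dose, DMSO 0.25%; timing: 48 h compound exposure at 30 °C after 4 h preincubation; signal: turbidity as optical density at 615 nm; benchmarks: positive control amphotericin B 10 µg/mL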
Measles CPE – protection of cells from measles virus; AID 841; Measles virus-infected cells, CPE protection, absorbance; protection (pct of control), % at 4 µM; actives 1.5% (n = 140,000); in the data active = protection mostly above about 24%, no sharp cut-off; inactive = mostly below about 26%
Yeast lifespan up – yeast lifespan extension; S. cerevisiae growth with nicotinamide, OD615; deaD strain in restrictive glucose medium; inhibition of the nicotinamide effect, % at 10 µM; actives 0.68% (n = 130,000); AID 775;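 active = inhibition above a set limit, placed 3 SD over the median of all compounds, cut at about 26% in these data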
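Test system – modified budding yeast, DeaD strain · Compound – single dose 10 µM compound, 0.25% DMSO · Times – culture preincubation 4 h, compound exposure 48 h, both 30 °C · Detection – optical density (absorbance) at 615 nm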
RAM network inh – yeast RAM network inhibition; S. cerevisiae dse1pr::URA3 reporter, 5-FOA growth OD615, 2 d; analog-sensitive cbk1-as2 kinase mutant strain; inhibition, % at 50 µM; actives 1.8% (n = 190,000); AID 868;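 active = inhibition above a set limit, 3 SD over mean compound inhibition, cut at about 8.4% in these data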;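 note: inhibition rescues growth on 5-FOA so higher OD means more RAM inhibition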
A number is an active result; 0 = inactive; - = not tested or not shown.

SMILES	BB579 growth dn	Measles CPE	Yeast lifespan up	RAM network inh
O=C1CC(c2ccccc2)CC(O)=C1C=NCCN1CCNCC1 (configuration not stated)	0	0	35	0
CCCCCCNC(=O)C(C#N)c1nc2ccccc2nc1N1CCOCC1 (configuration not stated)	0	46.6	0	9.7
CN(C)S(=O)(=O)c1cccn1-c1ncc(C(F)(F)F)cc1Cl	0	43.1	0	0
Cn1c(O)c(N=NC(=O)c2cccc(S(=O)(=O)N3CCCCC3)c2)c2ccccc21	0	0	0	8.9
O=C(c1ccc2c(Cl)c3c(nc2c1)CCCC3)N1CCN(c2ccc(F)cc2)CC1	0	0	0	0
CCOC(=O)c1ccc(NC(=O)CSc2ccc(-c3ccncc3)nn2)cc1	-	-	-	0
Cc1cccc(NC(=O)CN(c2ccc(F)cc2)S(C)(=O)=O)c1	-	-	-	0
C=C(C)C1CC=C(C)/C(=N/NC(=O)COc2ccc(C)cc2)C1 (configuration not stated)	0	0	-	0
CCCCCCCC#Cc1ccccc1/C=N/S(=O)c1ccc(C)cc1 (configuration not stated)	0	0	36.2	0
COc1ccc(-c2nc3oc4cc(OC)ccc4c(=O)c3c(=O)n2Cc2ccco2)cc1	0	0	27.2	0
CC(=O)c1c(C)[nH]c(C(=O)NC(C)c2ccccc2)c1C (configuration not stated)	-	-	-	0
CCOC(=O)c1c(NC(=O)COC(=O)c2cc(OC)c(OC)cc2[N+](=O)[O-])sc(C)c1C	0	0	0	8.6
O=C(NCc1cccnc1)C1CCN(C(=O)c2ccc(Cl)cc2Cl)CC1	0	35	0	0
CCN(CC)S(=O)(=O)c1cc(C(=O)OCC(=O)Nc2c(F)cccc2F)ccc1F	0	0	0	0
c1ccc(-c2nc3nonc3nc2-c2ccccc2)cc1	70	0	0	0
N#Cc1c(Nc2ccccc2)c(/C=N/N=C/c2ccccc2)c[nH]c1=O	0	26	0	0
CCC(C)(C(=O)NC1CCCCC1)N(C(=O)CNC(=O)c1ccccc1)c1c(C)n(C)n(-c2ccccc2)c1=O (configuration not stated)	-	-	-	0
CCc1ccc(N(CC(=O)NC2CCCC2)S(=O)(=O)c2c(C)noc2C)cc1	0	0	0	9.0
Cc1nc(CN2CCN(Cc3nc(C(c4ccccc4)c4ccccc4)no3)CC2)cs1	-	-	-	0
COc1ccc(OC)c(C2=NOC(C(=O)NCc3cccs3)C2)c1 (configuration not stated)	-	-	-	0
Cc1cc(C)cc(NC(=O)N2CCN(C/C=C/c3ccccc3)CC2)c1	-	-	-	0
COc1cc([N+](=O)[O-])ccc1NC(=O)CCCOc1cc(C)ccc1C	0	0	0	9.9
Cc1cc(NC(=O)c2ccc3nc(C)sc3c2)no1	0	60	0	0
COc1cc(OC)c(C2=NOC(C(=O)Nc3ccc4c(c3)OCO4)C2)cc1Cl (configuration not stated)	-	-	-	0
C=CC[n+]1c(-c2ccc(Cl)cc2Cl)csc1Nc1ccc(NC(C)=O)cc1	-	-	-	0
SMILES	BB579 growth dn	Measles CPE	Yeast lifespan up	RAM network inh
Cc1ccc(S(=O)(=O)c2cnc(-c3ccccc3)nc2N2CCCCC2)cc1	-	-	-	0
CC(C)(C)CNc1cc(N2CCCC2)ccc1[N+](=O)[O-]	0	0	0	0
COc1ccc(CCN(Cc2cc3cc(C)cc(C)c3nc2Cl)C(=O)C2CC2)cc1	0	0	0	11
C/C=C(/C)C(=O)OC(C)(C)[C@@H]1Cc2c(ccc3ccc(=O)oc23)O1	0	0	0	0
COc1cc(NC(=O)COC(=O)/C=C/c2ccccc2Cl)cc(OC)c1	0	0	0	10.0
Cn1nc(-c2ccc(C(=O)Nc3cccc(Cl)c3)cc2)c2ccccc2c1=O	0	38	0	0
COc1cc(NC(=O)COC(=O)/C=C/c2ccc(OC)c(OC)c2)cc(OC)c1	-	-	-	0
Cc1ccc(CCc2nnc(SCC(=O)Nc3cc(Cl)ccc3Cl)n2-c2ccccc2)o1	0	0	0	9.7
CC(=O)Nc1cccc(NC(=O)Nc2ccc(C(C)=O)cc2)c1	0	43.9	0	0
CCCc1[nH]nc2c1C(c1cc(OC)ccc1F)C(C#N)=C(N)O2 (configuration not stated)	0	0	0	0
CCOC(=O)c1nn(-c2ccc(F)cc2)c2nc(-c3ccccc3)c(C#N)c(=O)n12	0	0	27	0
Nn1c(SC/C=C/c2ccccc2)nnc1-c1cccnc1	0	26	0	0
CCCCCn1c(Sc2ncccn2)nc2c1c(=O)[nH]c(=O)n2C	0	38	0	0
CCN(c1ccccc1)c1ncnc2c1cnn2-c1ccccc1	0	48.8	0	0
COc1ccc(NC(=O)N2CCCCC2c2cccnc2)cc1 (configuration not stated)	0	0	0	0
Cc1ccc(S(=O)(=O)NCCc2nnc3ccc(SCC(=O)Nc4nc5ccccc5s4)nn23)cc1	0	30	0	10
CC1CC(C)CN(c2ncc3c(n2)CC(c2ccccc2)CC3=O)C1 (configuration not stated)	0	42	0	0
Cc1ccc(-n2c(C)nnc2SCC(=O)Nc2ccccc2)cc1	0	0	-	0
COc1ccccc1NC(=O)c1ccc(NC(=O)CN2CCCC2)cc1	-	-	-	0
Cc1ccc(-n2c3c(cc(C(=O)O)c2=O)C(=O)CC(C)(C)C3)cc1	0	55.4	0	0
Cc1cccc(N(CC(=O)NC2CCCCC2)C(=O)CCCC(=O)Nc2ccccn2)c1	0	33	-	0
Cc1ccc(Oc2nc(CN3CCOCC3)nc3sc4c(c23)CCC(C)C4)cc1 (configuration not stated)	0	0	0	0
O=C(CC(NC(=O)c1ccccc1Cl)c1ccccc1)NCCc1ccc(Cl)cc1 (configuration not stated)	0	41	0	0
CS(=O)(=O)N1CCN(C(=O)c2csc3ccccc23)CC1	0	61.3	0	0
Oc1c(Cl)cc(Cl)c2cccnc12	-	-	-	0
SMILES	BB579 growth dn	Measles CPE	Yeast lifespan up	RAM network inh
CC(Sc1nc(-c2ccccc2)cc(C(F)(F)F)n1)C(=O)Nc1sc2c(c1C#N)CCC2 (configuration not stated)	0	0	0	10.0
Cc1cc(N=Nc2ccccc2)c(NCC(O)C(O)C(O)CO)cc1C (configuration not stated)	-	-	-	10.1
Cc1ccc(S(=O)(=O)C(C#N)c2nc3ccccc3nc2N2CCCC2)cc1 (configuration not stated)	0	0	72.1	0
O=C(OCCN=C1NS(=O)(=O)c2ccccc21)c1cccs1	-	-	-	0
Oc1ccccc1N=Nc1nc(-c2ccccc2)c(-c2ccccc2)[nH]1	0	0	0	8.6
c1ccc2c(c1)oc1c(N3CCOCC3)ncnc12	55.6	0	0	0
CCN(C(=O)Cc1c(C(=O)O)[nH]c2ccccc12)c1ccc(OC)cc1	-	-	-	0
Cc1nnn(C23CC4CC(CC(C(=O)NN)(C4)C2)C3)n1	0	33	0	0
COC(=O)/C=C/c1ccc(OC(=O)OC)c(OC(=O)OC)c1	0	0	0	0
CCC(=O)Nc1nnc(SCc2ccccc2F)s1	-	-	-	0
O=C(NCc1ccc(F)cc1)c1nc(-c2cccs2)no1	-	-	-	8.5
CCc1[nH]nc2c1C(c1ccc(Br)s1)C(C#N)=C(N)O2 (configuration not stated)	0	0	58	0
O=C(NCC1CCCO1)C(c1cccs1)N(Cc1cccs1)C(=O)c1ccc(-c2ccccc2)[nH]1 (configuration not stated)	0	0	0	8.4
CC(C)Oc1ccccc1C1CC(=O)Nc2c1c(=O)n(C)c(=O)n2C (configuration not stated)	0	0	0	0
Cn1c(-c2ccccc2)cnc1SCC(=O)N1CCCc2ccccc21	0	0	0	0
C=CCn1c(SCC(=O)c2c(N)n(CCC)c(=O)n(C)c2=O)nnc1-c1ccncc1	-	-	-	0
